Measurements reported in PMC12188530 (RSC Advances, 2025).
≈ marks a conversion by molar mass, not a printed value. Counter-ions that a name gives are not always drawn.

Key:
[1] = target: T1, S. aureus ATCC 43300 Sortase A (Staphylococcus aureus, UniProt Q2FV99); test: Sortase A activity assay by FRET; type: biochemical
T1 sequence (Q2FV99 60-206): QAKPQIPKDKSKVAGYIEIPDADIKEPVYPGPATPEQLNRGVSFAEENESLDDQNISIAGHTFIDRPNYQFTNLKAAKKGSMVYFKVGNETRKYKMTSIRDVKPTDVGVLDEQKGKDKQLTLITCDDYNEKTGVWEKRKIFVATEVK

[2] = system: S. aureus ATCC 43300 membrane potential; test: Membrane potential perturbation assay; type: cell-based, Staphylococcus aureus; conditions: MIC and 2 × MIC
Procedure, shortened: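 Cells pelleted at 2400×g for 10 min and resuspended in PBS at OD600 1.0. DiOC2(3) added to 30 μM final. Cells mixed with test compound at MIC and 2 × MIC. CCCP served as positive control and untreated cells as negative control; n = 3, mean ± SD.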

Cytotoxicity assay = type: cell-based; conditions: human, HepG2 cells
S. aureus ATCC 43300 [3] = test: Time-kill kinetics; type: cell-based, Staphylococcus aureus; conditions: 2 × MIC; for re-growth of the bacteria: after 24 hours; for log reduction in CFU: within 2 to 4 hours
Procedure, shortened: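 Culture grown to OD600 0.5 (5 × 10^8 CFU mL−1), then diluted 1000-fold in CA-MHB. Test compound added at 2 × MIC, with ciprofloxacin (2 × MIC) and untreated controls. Incubated at 37 °C with 200 rpm shaking and sampled at 0, 2, 4, 8, 12 and 24 h. Samples plated on MHA for 24 h at 37 °C, and CFU mL−1 determined. Run in triplicate.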

S. aureus ATCC 43300 [4] = test: MIC and MBC by micro broth dilution; type: cell-based, Staphylococcus aureus
[5] = system: S. aureus ATCC 43300 biofilm; test: Biofilm growth inhibition assay; type: cell-based, Staphylococcus aureus; conditions: at MIC, 24 hours
Procedure, shortened: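 S. aureus grown in TSB at 37 °C for 24 h, then diluted 1:100 in TSB with 0.1% glucose. […] Planktonic cells removed, wells PBS-washed, dried 10 min and stained with 0.1% crystal violet (10 min, 25 °C). Stain solubilized in 33% acetic acid (30 min, RT, shaking) and read at A600. Percent inhibition calculated against untreated control, in triplicate with three biological replicates.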

Sortase A = target: T2, Sortase A (Staphylococcus aureus, UniProt Q2FV99); test: Fluorescence quenching assay; type: binding; conditions: compounds 0 to 128 μg mL^−1
T2 sequence (Q2FV99 60-206): T1 sequence (Q2FV99 60-206)

S. aureus ATCC 43300 [6] = test: Thigh infection in a neutropenic mouse; type: in vivo; conditions: BALB/C mice, group n = 4, 100 mg kg^−1 oral
Procedure, shortened: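 Female BALB/c mice, 6–8 weeks old, n = 4 per group, made neutropenic with cyclophosphamide i.p. (150 mg kg−1 on day −4, 100 mg kg−1 on day −1). Right thigh infected i.m. with 5 × 10^5 CFU per mouse. At 4 h, test compound given orally at 100 mg kg−1, alongside vancomycin 100 mg kg−1 oral and a sunflower oil vehicle group. At 24 h, thighs homogenized in PBS and CFU plated on MHA, in triplicate per mouse.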

[7] = system: S. aureus ATCC 43300 invasion in macrophage (THP1); test: Macrophage invasion assay; type: cell-based, Staphylococcus aureus; conditions: THP1, MIC and 2 × MIC
[8] = Staphylococcus aureus, ATCC43300, 18 h
[9] = Staphylococcus aureus, ATCC43300, 18 h, S. aureus ATCC 43300, MHB, 37 °C, 18 hours

## O.O=c1c(O)c(-c2ccc(O)c(O)c2)oc2cc(O)cc(O)c12 [Quercetin hydrate]
[1]; concentration 128 μg mL^−1
  % inhibition: 73%

## CN(C)C(=O)C(CCN1CCC(O)(c2ccc(Cl)cc2)CC1)(c1ccccc1)c1ccccc1 [Loperamide hydrochloride]
[2]
  membrane potential disruption: significant reduction only at 2 × MIC
Cytotoxicity assay
  viability at 24 h, 1 × MIC: 84%
S. aureus ATCC 43300 [3]
  log reduction in colony-forming units (CFU) from the initial inoculum: ≥ 3 log
  time within which the bacteria were eliminated: 8 to 12 h
  re-growth of the bacteria: re-growth of the bacteria was observed after 24 hours
S. aureus ATCC 43300 [4]; S. aureus ATCC 43300, MHB, 37 °C, 18 hours
  MIC: 64 µg/mL
S. aureus ATCC 43300 [4]; [8]
  MBC: 128 µg/mL
S. aureus ATCC 43300 [4]; [9]
  MIC: 32 µg/mL
[5]
  biofilm growth inhibition: 95%
Sortase A
  dose-dependent quenching of Sortase A fluorescence intensity: except loperamide hydrochloride
[1]; FRET assay
  inhibitory activity against the enzyme (in words): except loperamide hydrochloride

## CN(C)CCCN1c2ccccc2Sc2ccc(C(F)(F)F)cc21 [Triflupromazine hydrochloride]
Cytotoxicity assay
  viability at 24 h, 1 × MIC: 63%
S. aureus ATCC 43300 [3]
  re-growth of the bacteria: re-growth of the bacteria was observed after 24 hours
  log reduction in CFU: ~2 log
S. aureus ATCC 43300 [4]; [9]
  MIC: 32 µg/mL
[5]
  biofilm growth inhibition: 19%
[1]
  inhibition at 128 µg/mL: 48%

## CN(C)CCCN1c2ccccc2Sc2ccc(Cl)cc21 [Chlorpromazine hydrochloride]
Cytotoxicity assay
  viability at 24 h, 1 × MIC: 28%
S. aureus ATCC 43300 [3]
  log reduction in colony-forming units (CFU) from the initial inoculum: ≥ 3 log
  time within which the bacteria were eliminated: 8 to 12 h
  re-growth of the bacteria: re-growth of the bacteria was observed after 24 hours
S. aureus ATCC 43300 [4]; [9]
  MIC: 32 µg/mL
[5]
  biofilm growth inhibition: 93%
[1]
  inhibition at 128 µg/mL: 49%

## CN1CCN(CCCN2c3ccccc3Sc3ccc(Cl)cc32)CC1 [Prochlorperazine dimaleate]
Cytotoxicity assay
  viability at 24 h, 1 × MIC: 86%
  viability at 24 h, 2 × MIC: ~50%
S. aureus ATCC 43300 [3]
  re-growth of the bacteria: re-growth of the bacteria was observed after 24 hours
  log reduction in CFU: ~2 log
S. aureus ATCC 43300 [4]; [9]
  MIC: 32 µg/mL
S. aureus ATCC 43300 [6]
  death during the experiment: One BALB/C died during the experiment
[5]
  biofilm growth inhibition: 67%
[7]
  S. aureus ATCC 43300 invasion of macrophages: successfully reduced MRSA invasion of macrophages at 2 × MIC

## CCOC(=O)C1=C(COCCN)NC(C)=C(C(=O)OC)C1c1ccccc1Cl (centres unmarked) [Amlodipine besylate]
Cytotoxicity assay
  viability at 24 h, 1 × MIC: 60%
S. aureus ATCC 43300 [3]
  log reduction in colony-forming units (CFU) from the initial inoculum: ≥ 3 log
  time within which the bacteria were eliminated: 4 to 24 h
S. aureus ATCC 43300 [4]; [8]
  MBC: 128 µg/mL
S. aureus ATCC 43300 [4]; [9]
  MIC: 64 µg/mL
[5]
  biofilm growth inhibition: 40%
[1]
  inhibition at 128 µg/mL: 57%

## c1ccc2c(c1)Sc1ccccc1N2CC1CN2CCC1CC2 (centres unmarked) [Mequitazine]
Cytotoxicity assay
  viability at 24 h, 1 × MIC: 30%
S. aureus ATCC 43300 [3]
  log reduction in colony-forming units (CFU) from the initial inoculum: ≥ 3 log
  time within which the bacteria were eliminated: 12 to 24 h
S. aureus ATCC 43300 [4]; [8]
  MBC: 128 µg/mL (≈ 397 µM)
  MIC: 64 µg/mL (≈ 198 µM)
[5]
  biofilm growth inhibition: 95%
[1]
  inhibition at 128 µg/mL: 64%
